Measured values from ChEMBL document CHEMBL3243949, “Discriminant--analytical investigation on the structural dependence of hyperglycemic and hypoglycemic activity in a series of substituted o-toluenesulfonylthioureas and o-toluenesulfonylureas” (1979).

What follows are molecules tested on Rattus norvegicus (assay: Effect on blood glucose level per 100 ml in rat at 70 mg/kg, ip after 90 mins). Settings: route intraperitoneal.
Format: functional
In short: (§1)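 Narcotized rats, six per experiment; blood sugar measured before and 90 min after intraperitoneal dosing (70 and 100 mg/kg used in study). Glucose determined by o-toluidine reaction in acid medium. Values are mean of six rats ± 2 s. Classed hyper- or hypoglycemic by Student's t test, before vs after, when α < 0.01.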

Compound | Activity
CCCCNC(=O)NS(=O)(=O)c1ccc(OC)cc1C | 114 mg

Each molecule was assayed on Rattus norvegicus (assay: Hypoglycemic activity in rat assessed as blood glucose level per 100 ml at 70 mg/kg, ip after 90 mins). Settings: route intraperitoneal.
Format: functional
In short: as §1

Compound | Activity
COc1ccc(S(=O)(=O)NC(=O)NCc2ccccc2)c(C)c1 | 104 mg
CCCCNC(=O)NS(=O)(=O)c1ccc(OCC)cc1C | 114 mg
CCCCNC(=O)NS(=O)(=O)c1ccc(OCCC)cc1C | 130 mg
CCCCOc1ccc(S(=O)(=O)NC(=S)NC)c(C)c1 | 77 mg
CCCCCOc1ccc(S(=O)(=O)NC(=S)NCCCC)c(C)c1 | 129 mg
CCCCNC(=O)NS(=O)(=O)c1ccc(NC(C)=O)cc1C | 112 mg
COc1ccc(S(=O)(=O)NC(=S)NCc2ccccc2)c(C)c1 | 97 mg
CCCCNC(=S)NS(=O)(=O)c1ccc(OCC)cc1C | 99 mg
CCCCNC(=S)NS(=O)(=O)c1ccc(NC(C)=O)cc1C | 116 mg
CCCCNC(=O)NS(=O)(=O)c1ccc(C)cc1C | 102 mg
CCCCNC(=S)NS(=O)(=O)c1ccc(C)cc1C | 119 mg

The molecules below were run on Rattus norvegicus (assay: Hyperglycemic activity in rat assessed as blood glucose level per 100 ml at 70 mg/kg, ip after 90 mins). Settings: route intraperitoneal.
Format: functional
In short: as §1

Compound | Activity
CNC(=O)NS(=O)(=O)c1ccc(OC)cc1C | 142 mg
CCNC(=O)NS(=O)(=O)c1ccc(OC)cc1C | 135 mg
CCCNC(=O)NS(=O)(=O)c1ccc(OC)cc1C | 135 mg
CCCNC(=S)NS(=O)(=O)c1ccc(OC)cc1C | 153 mg
COc1ccc(S(=O)(=O)NC(N)=O)c(C)c1 | 97 mg
CCOc1ccc(S(=O)(=O)NC(N)=O)c(C)c1 | 103 mg
CCCCNC(=S)NS(=O)(=O)c1ccc(OCCC)cc1C | 160 mg
CCCCOc1ccc(S(=O)(=O)NC(=O)NC)c(C)c1 | 96 mg
CCCCNC(=O)NS(=O)(=O)c1ccc(OCCCC)cc1C | 113 mg
CCCCCOc1ccc(S(=O)(=O)NC(=O)NCCCC)c(C)c1 | 79 mg
